# Test results: ChEMBL document CHEMBL1151979, “Antiallergic potential on RBL-2H3 cells of some phenolic constituents of Zingiber officinale (ginger)” (J Nat Prod, 2009)
# Active and inactive are the calls of the source. The rule behind the calls is not given here.
# Legend:
# RBL-2H3 [1] = assay: Antiallergic activity in mIgE-DNP and DNP-BSA-stimulated rat RBL2H3 cells assessed as inhibition of beta-hexosaminidase release at 100 uM pretreated before mIgE-DNP challenge measured after 48 hrs relative to control; type: functional
# How it was run: (§1)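 RBL-2H3 cells (DMEM, 10% FBS) seeded at 1 × 10^5/well and left 4-6 h at 37 °C to adhere. Compound was added at final concentrations for various pretreatment times, then mIgE-DNP was added for 16 h. Cells were washed in Tyrode's buffer (pH 7.4, 1 mg/mL BSA) and challenged with DNP-BSA 1 µg/mL for 1 h at 37 °C. Supernatant was incubated with p-NAG in citrate pH 4.5 for 1 h at 37 °C and read at A405. Inhibition was calculated against Triton X-100 total-release and spontaneous-release controls.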
# RBL-2H3 [2] = assay: Antiallergic activity in mIgE-DNP and DNP-BSA-stimulated rat RBL2H3 cells assessed as inhibition of beta-hexosaminidase release at 100 uM pretreated before mIgE-DNP challenge measured after 12 hrs; type: functional, cell-based; how it was run: as §1
# RBL-2H3 [3] = assay: Antiallergic activity in mIgE-DNP and DNP-BSA-stimulated rat RBL2H3 cells assessed as inhibition of beta-hexosaminidase release at 1 uM pretreated before mIgE-DNP challenge measured after 48 hrs relative to control; type: functional; how it was run: as §1
# RBL-2H3 [4] = assay: Antiallergic activity in mIgE-DNP and DNP-BSA-stimulated rat RBL2H3 cells assessed as inhibition of beta-hexosaminidase release at 200 uM pretreated before mIgE-DNP challenge measured after 48 hrs relative to control; type: functional; how it was run: as §1
# [5] = Cytotoxicity against rat RBL2H3 cells after 12 hrs by MTT assay; type: cell-based; conditions: RBL-2H3, 12 h
# How it was run: (§2)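 MTT viability assay in RBL-2H3 cells grown to 70-80% confluence and then exposed to compound; untreated and ≤0.5% DMSO cultures served as controls. MTT stock 5 mg/mL was diluted 1:10 into medium 3 h before the end of exposure, then incubated 2 h at 37 °C. Formazan was dissolved in DMSO and read at 600 nm. Viability is given as % of control OD, ≥3 repeats, and IC50 was derived from this.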
# RBL-2H3 [6] = assay: Antiallergic activity in mIgE-DNP and DNP-BSA-stimulated rat RBL2H3 cells assessed as inhibition of beta-hexosaminidase release at 200 uM pretreated before mIgE-DNP challenge measured after 24 hrs relative to control; type: functional; how it was run: as §1
# RBL-2H3 [7] = assay: Antiallergic activity in mIgE-DNP and DNP-BSA-stimulated rat RBL2H3 cells assessed as inhibition of beta-hexosaminidase release at 1 uM pretreated before mIgE-DNP challenge measured after 24 hrs relative to control; type: functional; how it was run: as §1
# RBL-2H3 [8] = assay: Antiallergic activity in mIgE-DNP and DNP-BSA-stimulated rat RBL2H3 cells assessed as inhibition of beta-hexosaminidase release at 1 uM pretreated before mIgE-DNP challenge measured after 12 hrs relative to control; type: functional; how it was run: as §1
# RBL-2H3 [9] = assay: Antiallergic activity in mIgE-DNP and DNP-BSA-stimulated rat RBL2H3 cells assessed as inhibition of beta-hexosaminidase release at 100 uM pretreated before mIgE-DNP challenge measured after 24 hrs relative to control; type: functional; how it was run: as §1
# RBL-2H3 [10] = assay: Antiallergic activity in mIgE-DNP and DNP-BSA-stimulated rat RBL2H3 cells assessed as inhibition of beta-hexosaminidase release at 200 uM pretreated before mIgE-DNP challenge measured after 12 hrs; type: functional, cell-based; how it was run: as §1
# [11] = Cytotoxicity against rat RBL2H3 cells at 200 uM after 12 hrs by MTT assay; type: cell-based; conditions: rbl-2h3, 12 h; how it was run: as §2
# [12] = Cytotoxicity against rat RBL2H3 cells at 120 uM after 12 hrs by MTT assay; type: cell-based; conditions: rbl-2h3, 12 h; how it was run: as §2
# RBL-2H3 [13] = assay: Antiallergic activity in mIgE-DNP and DNP-BSA-stimulated rat RBL2H3 cells assessed as inhibition of beta-hexosaminidase release pretreated before mIgE-DNP challenge measured after 12 to 48 hrs; type: functional, cell-based; how it was run: as §1
# RBL-2H3 [14] = assay: Antiallergic activity in mIgE-DNP and DNP-BSA-stimulated rat RBL2H3 cells assessed as inhibition of beta-hexosaminidase release at 200 uM pretreated before mIgE-DNP challenge; type: functional, cell-based; conditions: TDE = time-dependent effect; how it was run: as §1
Compound,inhibition (RBL-2H3 [1]),inhibition (RBL-2H3 [2]),inhibition at 1 µM (RBL-2H3 [3]) [%],inhibition (RBL-2H3 [4]),IC50 [5] [µM],inhibition (RBL-2H3 [6]),inhibition at 1 µM (RBL-2H3 [7]) [%],inhibition at 1 µM (RBL-2H3 [8]) [%],inhibition (RBL-2H3 [9]),inhibition (RBL-2H3 [10]),Activity [11],Activity [12],inhibition (RBL-2H3 [13]),inhibition (RBL-2H3 [14])
CCCCCC(=O)/C=C(O)/C=C/c1ccc(O)c(OC)c1,Active,Active,60,Active,38.5,Active,60,60,Active,Active,,,,
CCCCC[C@H](O)CC(=O)CCc1ccc(O)c(OC)c1 [GINGEROL],Active,Active,60,Active,185,Active,60,60,Active,Active,Toxic,,,
CCCCC/C=C/C(=O)CCc1ccc(O)c(OC)c1 [SHOGAOL],,,,,90.4,,,,,,,Toxic,,
COc1cc(CCC(=O)CC(O)CCc2ccc(O)c(OC)c2)ccc1O (stereo not drawn) [HEXAHYDROCURCUMIN],,,,,152,,,,,,Toxic,,Dose-dependent effect,tde
CCCCCCCCC[C@H](O)CC(=O)CCc1ccc(O)c(OC)c1,Active,Active,60,Active,112,Active,60,60,Active,Active,,Toxic,,
